Laboratory results taken from ChEMBL document CHEMBL3272021, “Quaternary pilocarpine derivatives as potential acetylcholine antagonists. 2. Alterations in the lactone and imidazole moieties” (J Med Chem, 1976).
Structures can show the parent of a compound that is named as a salt. Calls of active or inactive are those of the source. No cut-off for these calls is given here.

Experiments:
[1] = tested on: Mus musculus; assay: Antidotal activity in ip dosed male mouse assessed as inhibition of tetraethylpyrophosphate-induced intoxication drug administered 5 mins prior to subcutaneously administration of 3 X LD50 of TEPP in presence of 25 mg/kg atropine sulfate; type: functional, organism-based; parameters: dose 25 mg/kg; details: at 25 mg/kg
Outline: (§1)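 Male mice, 20 g body weight. Compound was dissolved in saline or propylene glycol and given ip at the maximal dose (up to 100 mg/kg) that caused no observable symptoms alongside atropine sulfate (25 mg/kg), per preliminary groups of four mice. It was co-injected with atropine 5 min before sc 3 × LD50 TEPP. Surviving mice were scored from two experiments of five animals each.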

[2] = tested on: Ileum; assay: Inhibition of acetylcholine-induced contraction in guinea pig ileum at 10 ug/ml; type: functional, Cavia porcellus; details: for inhibition at 10 µg/mL: Cavia porcellus, Ileum
Outline: (§2)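 Terminal guinea pig ileum segment in a 5-ml organ bath of Tyrode solution at 35°, with isometric kymograph recording. Control contractions were elicited with 0.1 μg AcCh. Compound was added, and AcCh followed 1 min later without washing. The value is percent reduction of the control AcCh response, averaged over two separate assays. Concentrations are final per ml of bath fluid.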

[3] = tested on: Ileum; assay: Toxicity in guinea pig ileum assessed as spasmogenic activity relative to 0.6 ug/ml pilocarpine; type: tissue-based, Cavia porcellus; details: ex_vivo
Outline: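 Guinea pig terminal ileum in a 5-ml Tyrode bath at 35°, with isometric kymograph recording at 16× magnification. Contact time was 30 sec with a 2-min cycle. Reference contractions used pilocarpine (0.6 μg). Compounds were applied at several concentrations, and potency relative to pilocarpine was calculated from contraction heights.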

[4] = tested on: Ileum; assay: Inhibition of acetylcholine-induced contraction in guinea pig ileum at 1 ug/ml; type: functional; details: Cavia porcellus; outline: as §2
[5] = tested on: Ileum; assay: Toxicity in guinea pig ileum assessed as spasmogenic activity treated 1 min after addition of 10 ng/ml muscarinic acetylcholine receptor antagonist atropine sulphate; type: tissue-based, Cavia porcellus
[6] = tested on: Ileum; assay: Inhibition of acetylcholine-induced contraction in guinea pig ileum at 0.1 ug/ml; type: functional; details: Cavia porcellus; outline: as §2
[7] = tested on: Mus musculus; assay: Antidotal activity in male mouse assessed as inhibition of tetraethylpyrophosphate-induced intoxication at 100 mg/kg, ip drug administered 5 mins prior to subcutaneously administration of 3 X LD50 of TEPP in presence of 25 mg/kg atropine sulfate; type: functional, organism-based; outline: as §1
[8] = tested on: Ileum; assay: Inhibition of acetylcholine-induced contraction in guinea pig ileum at 0.4 ug/ml; type: functional; details: Cavia porcellus; outline: as §2
[9] = tested on: Ileum; assay: Inhibition of acetylcholine-induced contraction in guinea pig ileum at 0.03 ug/ml; details: Cavia porcellus, read-out: INH
[10] = tested on: Ileum; assay: Toxicity in guinea pig ileum assessed as spasmogenic activity at 0.6 ug/ml; type: tissue-based, Cavia porcellus
[11] = tested on: Mus musculus; assay: Antidotal activity in male mouse assessed as inhibition of tetraethylpyrophosphate-induced intoxication at 25 mg/kg, ip drug administered 5 mins prior to subcutaneously administration of 3 X LD50 of TEPP in presence of 25 mg/kg atropine sulfate; type: functional, organism-based; outline: as §1
[12] = tested on: Ileum; assay: Inhibition of acetylcholine-induced contraction in guinea pig ileum at 2 ug/ml; type: functional; details: Cavia porcellus; outline: as §2
[13] = tested on: Mus musculus; assay: Antidotal activity in male mouse assessed as inhibition of tetraethylpyrophosphate-induced intoxication at 50 mg/kg, ip drug administered 5 mins prior to subcutaneously administration of 3 X LD50 of TEPP in presence of 25 mg/kg atropine sulfate; type: functional, organism-based; outline: as §1

Compound: CCC1C(=O)OCC1Cc1c[n+](C/C(=N\O)c2ccc(-c3ccccc3)cc2)cn1C (stereo not given) [listing 1 of 2 here]
- inhibition [1]: inactive

Compound: CCC1C(=O)OCC1Cc1c[n+](C/C(=N\O)c2ccc(Br)cc2)cn1C.[Br-] (stereo not given)
- inhibition (INH) [2]: 100%

Compound: CCC1C(=O)OCC1Cc1c[n+](CC(=O)c2ccc([N+](=O)[O-])cc2)cn1C.[Br-] (stereo not given)
- inhibition [1]: inactive
- fold change (FC) [3]: 0.01
- inhibition at 1 µg/mL [4]: 0%

Compound: CCC(C(=O)NO)C(CO)Cc1c[n+](CC(=O)c2ccc([N+](=O)[O-])cc2)cn1C.[Br-] (stereo not given)
- inhibition [1]: inactive
- Activity [5]: Non-toxic
- fold change (FC) [3]: 0.1
- inhibition at 0.1 µg/mL [6]: 0%

Compound: CCC(C(=O)NO)C(CO)Cc1c[n+](Cc2ccc(Br)cc2)cn1C (stereo not given)
- inhibition [7]: Active
- inhibition at 10 µg/mL [2]: 95%

Compound: CCC1C(=O)OCC1Cc1c[n+](CCCOC(C)=O)cn1C.[Br-] (stereo not given)
- Activity [5]: Non-toxic
- fold change (FC) [3]: 0.05
- inhibition at 0.4 µg/mL [8]: 0%

Compound: CCC1C(=O)OCC1Cc1c[n+](CCCO)cn1C.[Br-] (stereo not given)
- Activity [5]: Non-toxic
- fold change (FC) [3]: 0.05
- inhibition at 0.4 µg/mL [8]: 0%

Compound: CN1[C@@H]2CC[C@H]1C[C@@H](OC(=O)C(CO)c1ccccc1)C2 (stereo not given in full) [ATROPINE SULFATE]
- inhibition [1]: inactive
- inhibition at 0.03 µg/mL [9]: 100%

Compound: CCC1C(=O)OCC1Cc1c[n+](C/C(=N\O)c2ccc(Br)cc2)cn1C.[Cl-] (stereo not given)
- inhibition (INH) [2]: 50%

Compound: CCC1C(=O)OCC1Cc1c[n+](C/C(=N\O)c2ccc(-c3ccccc3)cc2)cn1C.[Cl-] (stereo not given)
- inhibition (INH) [2]: 80%

Compound: CC[C@H]1C(=O)OC[C@@H]1Cc1cncn1C
- Activity [5]: Non-toxic
- fold change (FC) [3]: 0.02

Compound: CCC1C(=O)OCC1Cc1c[n+](C/C(=N/O)c2ccc([N+](=O)[O-])cc2)cn1C (stereo not given)
- inhibition [1]: inactive
- inhibition at 10 µg/mL [2]: 90%

Compound: CCC(C(=O)NO)C(CO)Cc1c[n+](Cc2ccc(C)cc2)cn1C (stereo not given)
- inhibition [7]: Active
- inhibition at 10 µg/mL [2]: 55%

Compound: CCC1C(=O)OCC1Cc1c[n+](CC(=O)c2ccc(-c3ccccc3)cc2)cn1C (stereo not given)
- inhibition [1]: inactive
- inhibition at 10 µg/mL [2]: 100%

Compound: CCC(C(=O)NO)C(CO)Cc1c[n+](C/C(=N\O)c2ccc(-c3ccccc3)cc2)cn1C (stereo not given)
- inhibition at 10 µg/mL [2]: 53%

Compound: CCC1C(=O)OCC1Cc1c[n+](CC(=O)c2ccc(Br)cc2)cn1C (stereo not given)
- inhibition [7]: inactive
- inhibition at 10 µg/mL [2]: 90%

Compound: CC[C@@H]1C(=O)OC[C@@H]1Cc1cncn1C [PILOCARPINE]
- Activity [10]: Toxic

Compound: CCC1C(=O)OCC1Cc1c[n+](CCOC(C)=O)cn1C.[Br-] (stereo not given)
- inhibition [7]: inactive
- Activity [5]: Non-toxic
- fold change (FC) [3]: 0.1
- inhibition at 0.1 µg/mL [6]: 0%

Compound: CCC1C(=O)OCC1Cc1c[n+](C/C(=N\O)c2ccc(-c3ccccc3)cc2)cn1C (stereo not given) [listing 2 of 2 here]
- inhibition at 10 µg/mL [2]: 100%

Compound: CCC(C(=O)NO)C(CO)Cc1c[n+](C/C(=N\O)c2ccc(Br)cc2)cn1C (stereo not given)
- inhibition at 10 µg/mL [2]: 55%

Compound: CCC(C(=O)NO)C(CO)Cc1c[n+](CC(=O)c2ccc(Br)cc2)cn1C (stereo not given)
- inhibition [1]: inactive
- inhibition at 10 µg/mL [2]: 80%

Compound: CCC1C(=O)OCC1Cc1c[n+](C/C(=N\O)c2ccc(Br)cc2)cn1C (stereo not given)
- inhibition [1]: inactive
- inhibition [11]: Active

Compound: CCC(C(=O)NO)C(CO)Cc1c[n+](C/C(=N\O)c2ccc([N+](=O)[O-])cc2)cn1C.[Br-] (stereo not given)
- Activity [5]: Non-toxic
- fold change (FC) [3]: 0.01
- inhibition at 2 µg/mL [12]: 0%

Compound: CCC(C(=O)NO)C(CO)Cc1c[n+](Cc2ccc(Cl)c(Cl)c2)cn1C (stereo not given)
- inhibition [7]: Active
- inhibition at 10 µg/mL [2]: 25%

Compound: CCC1C(=O)OCC1Cc1c[n+](CCO)cn1C.[Br-] (stereo not given)
- inhibition [1]: inactive
- Activity [5]: Non-toxic
- fold change (FC) [3]: 0.1
- inhibition at 0.1 µg/mL [6]: 0%

Compound: CCC(C(=O)NO)C(CO)Cc1c[n+](CC)cn1C (stereo not given)
- inhibition at 10 µg/mL [2]: 55%

Compound: CCC1C(=O)OCC1Cc1c[n+](C/C(=N\O)c2ccccc2)cn1C (stereo not given)
- inhibition [13]: Active
- inhibition at 10 µg/mL [2]: 30%
